UPR CHOP act: apoptotic UPR (CHOP) activation; CHO-CHOP luciferase reporter, luminescence; percent of tunicamycin response over DMSO baseline; actives 0.34% (n = 330,000); activation, % at 10 µM;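 active means at 10 µM dose, activation of 40% or more, normalized to positive control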
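Evaluation: % reporter activation, DMSO baseline versus tunicamycin full activation; System: CHO-CHOP luciferase reporter cell line; Input: 500 cells/well; Incubation: 6 h compound treatment, 37 °C; Measured by: Steady-Glo luciferase luminescence; Dosing: one dose, 10 µM in 0.5% DMSO; Buffer or medium: F12 medium, 10% FBS; Benchmarks: positive tunicamycin 10 µg/mL, negative DMSO alone.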
UPR XBP1 act: adaptive UPR (XBP1) activation | actives 0.33% (n = 330,000) | CHO-XBP1 luciferase reporter, IRE1-XBP1 UPR activation, luminescence; percent of tunicamycin response, DMSO as zero | activation, % at 20 µM;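 active means versus positive control, 20 µM dose yields 30% or more activation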
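Material: CHO-XBP1 cells stably carrying IRE1-XBP1-driven luciferase reporter | Medium: F12 with 10% serum | Compound dosing: 20 µM single concentration, DMSO 1% | Incubation: Overnight seeding at 37 °C, 6 h compound treatment at 37 °C | Detection: Steady-Glo luminescence read | Read-out basis: % activation of reporter signal versus tunicamycin and DMSO controls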
CHOP inh: CHOP inhibition in unfolded protein response | CHO-K1 CHOP-promoter luciferase, tunicamycin-induced, 15-18 h | inhibition, % at 10 µM | actives 3.8% (n = 220,000) | AID 2732;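 active means compounds that reduced the stress-induced luciferase reporter signal by more than about 70% of percent inhibition, limit read from the data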
FXN GAA850 act: activators of GAA850 frataxin (FXN) promoter | AID 540364 | HEK293 lucGAA850 FXN promoter luciferase reporter, 24 h; percent of 10 µM SAHA response | activation, % at 6 µM | actives 0.56% (n = 360,000);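 active means activation above the average of all compounds screened plus 3 SD, cutoff fixed separately per campaign, cut at about 7.5% in these data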
Large screens that a line does not name were inactive. Only a selection was taken, and hits are over-represented in it overall.

Cc1cc(C(=O)Nc2cnc3ccccc3c2)ccc1[N+](=O)[O-]	none
COc1nc(Nc2ccc([N+](=O)[O-])cc2)nc(NC2CCCCC2)n1	CHOP inh 81.7
CCCCCCCCn1c2c(c(=N)c3ccccc31)CCC2	CHOP inh 77.2
COc1ccc(C(=O)/C=C/c2ccc(F)cc2)c(OC(=O)c2ccc([N+](=O)[O-])cc2)c1	none
COC(=O)CN1C(=O)S/C(=C/c2cc(C)n(C)c2C)C1=O	FXN GAA850 act 8.8
CCCCNC(=O)C1(C)CCN1C(=O)c1ccc(OC)c(F)c1 (configuration not stated)	none (no result: UPR CHOP act, UPR XBP1 act, CHOP inh)
CC(C)NC(=O)C1(C)CCN1CCC(=O)c1ccccc1 (configuration not stated)	none (no result: UPR CHOP act, UPR XBP1 act, CHOP inh)
O=C(NCc1cccnc1)c1cc(C2CCCCN2S(=O)(=O)Cc2ccccc2)on1 (configuration not stated)	none (no result: UPR CHOP act, UPR XBP1 act, CHOP inh)
Cc1cc(NC(=O)CS(=O)(=O)c2cn(Cc3cccc(C(F)(F)F)c3)c3ccccc23)no1	none (no result: UPR CHOP act, UPR XBP1 act, CHOP inh)
Cc1ccc(-n2ncc3c(NCc4ccccc4)ncnc32)cc1	CHOP inh 79.9
O=C(Nc1scc(-c2ccccc2)c1C(=O)O)c1ccco1	CHOP inh 73
Cc1csc(NC(=O)CSc2nnc(NC(=O)C3CC(=O)N(c4ccccc4)C3)s2)n1 (configuration not stated)	none
CC1CCN(S(=O)(=O)c2ccc3c(c2)oc(=O)n3CC(=O)NCc2ccc3c(c2)OCO3)CC1	CHOP inh 83.3
Cc1ccc(OCCSc2nc3ccccc3n2CCC(=O)O)c(C(C)C)c1	none (no result: UPR CHOP act, UPR XBP1 act, CHOP inh)
Cc1cc(N2CCN(C)CC2)nc2ccc(NC(=S)N3CCCCC3)cc12	none (no result: UPR CHOP act, UPR XBP1 act)
CC(C)c1ccc(/C=N/NC(=O)CN(c2cccc(Cl)c2Cl)S(C)(=O)=O)cc1	CHOP inh 86
CCOC(=O)C1CCCN(S(=O)(=O)c2ccc(F)c(C(=O)Nc3ccc(F)c(F)c3)c2)C1 (configuration not stated)	CHOP inh 76
CSc1nc(-c2ccco2)nn1C(=O)c1ccc(C)cc1	CHOP inh 80.5
O=C1Nc2ccccc2OC1CC(=O)N1CCN(c2cccc(C(F)(F)F)c2)CC1 (configuration not stated)	CHOP inh 86
Clc1cccc(Nc2ncnc3c2cnn3-c2ccccc2)c1	CHOP inh 98.8
Cc1nn(-c2ccccc2)c2c1C(c1ccc([N+](=O)[O-])cc1)C(C#N)=C(N)O2 (configuration not stated)	none
COc1ccc2nc3n(c(=O)c2c1)-c1ncccc1C(=O)NC3C (configuration not stated)	none (no result: UPR CHOP act, UPR XBP1 act, CHOP inh)
O=C(CSc1nnc(-c2ccc(Br)cc2)o1)Nc1cccc2ccccc12	CHOP inh 70
CCOC(=O)C1(C)CCN1C(=O)c1cccc(Cl)c1 (configuration not stated)	none (no result: UPR CHOP act, UPR XBP1 act, CHOP inh)
Cc1cc(-c2nnc(SCC(=O)Nc3ccccc3C(F)(F)F)o2)c(C)n1-c1ccccc1	none
CC(C)(C)NC(=O)NC(=O)COC(=O)C1=COCCO1	CHOP inh 81.1
CCN1/C(=C/c2ccc3cc(C)ccc3[n+]2CC)Sc2cc(C)ccc21	CHOP inh 81.7 (no result: UPR CHOP act, UPR XBP1 act)
CCCc1cc(C(=O)OC)c(NC(=O)CCCC(=O)O)s1	none
CCOc1ccccc1CNc1ccc(O)cc1	none (no result: UPR CHOP act, UPR XBP1 act)
COc1cc(/C=c2\s/c(=C(/C#N)C(=O)N3CCCC3)n(-c3ccccc3)c2=O)ccc1O	CHOP inh 94.7
O=C(NCc1cccc(C(F)(F)F)c1)c1csc([C@H]2C[C@H](O)[C@@H](CO)O2)n1	none (no result: UPR CHOP act, UPR XBP1 act, CHOP inh)
COCCNC(=O)c1c(N)n(CCC2=CCCCC2)c2nc3ccccc3nc12	CHOP inh 78
Cc1csc(NC(=O)c2cc3c(s2)-c2ccccc2OC3)n1	CHOP inh 81
NC(c1ccccc1)c1csc(Nc2ccc(C(=O)NCCCO)cn2)n1 (configuration not stated)	none (no result: UPR CHOP act, UPR XBP1 act, CHOP inh)
CNCCCOc1ccc2c(c1)CCC2	none
CCC(=O)N1CCC1(C)C(=O)Nc1ccc2scnc2c1 (configuration not stated)	none (no result: UPR CHOP act, UPR XBP1 act, CHOP inh)
COc1cccc(-c2nc(N3CC(C)CC(C)C3)c3ccccc3n2)c1O (configuration not stated)	UPR XBP1 act 46, CHOP inh 76
O=S(=O)(c1ccc(F)c(F)c1)N1CCCCCCC1	none (no result: UPR CHOP act, UPR XBP1 act, CHOP inh)
Cc1c(C(=O)Nc2ccc(F)c(F)c2)oc2ccc(S(=O)(=O)N3CCCCC3)cc12	CHOP inh 75
Cc1cccc(N/C(N)=N/c2nc(CSc3ccc(Cl)cc3)cc(=O)[nH]2)c1	UPR XBP1 act 37.6 (no result: FXN GAA850 act)
Cc1nc(Nc2nc(CSc3ccc(Cl)cc3)cc(=O)[nH]2)nc2ccccc12	none
Cc1nn(-c2ccccc2)c(N)c1C(c1ccc(C(C)C)cc1)c1c(C)nn(-c2ccccc2)c1N	CHOP inh 85
COc1ccc(-c2nc(NC(=O)c3n[nH]c(=O)c4ccccc34)sc2C)cc1	CHOP inh 100
COC(=O)CCSc1cc(NCCOC(C)=O)c([N+](=O)[O-])c2nonc12	none
COC(=O)C1=C(C)Nc2nc3ccccc3n2C1c1ccccc1F (configuration not stated)	none
COc1ccc(NC(=O)CSc2ncccc2C(=O)OC(C)C)cc1OC	CHOP inh 71
Cc1cc(C)cc(Nc2nc3ccccc3c(=O)[nH]2)c1	none
CCOC(=O)c1oc2ccc(S(=O)(=O)n3nc(-c4ccccc4)cc3N)cc2c1C	CHOP inh 85.2
c1ccc(COc2ncnc3c2ncn3CCCNCC(c2ccccc2)c2ccccc2)cc1	none (no result: UPR CHOP act, UPR XBP1 act, CHOP inh)
Cc1c(C#N)c2n(c1C)CCCC(=O)N2	none (no result: UPR CHOP act, UPR XBP1 act, CHOP inh)
C=CCn1c(=O)c2ccc(C(=O)NCc3ccccc3)cc2n(Cc2cccc(Cl)c2)c1=O	none
CS(=O)(=O)c1ccc(C(=O)OCC(=O)NCc2cccs2)cc1[N+](=O)[O-]	FXN GAA850 act 8.8 (no result: CHOP inh)
CN(C)c1ccc(/C=N/NC(=O)CN2CCN(c3ccc(F)cc3)CC2)cc1	CHOP inh 82.0 (no result: FXN GAA850 act)
CC(=O)Nc1ccc(N/C=C/C(=O)C(C)(C)C)cc1	none
Cc1cc2c(cc1C)CSC(c1ccccc1OC(=O)C(C)C)SC2	CHOP inh 72
C=CCn1cnc2c(c1=O)c1nc3ccccc3nc1n2/N=C/c1cc(OC)c(OC)c(OC)c1	none
O=C(Nc1cccc(Cl)c1)c1cc(S(=O)(=O)NCCc2ccc(Cl)cc2)ccc1F	none
